Measurements from ChEMBL document CHEMBL4251558, “Synthesis and preliminary antiproliferative activity of new pteridin-7(8H)-one derivatives” (Eur J Med Chem, 2018).

tested on: ECa-109 cell line; experiment: Antiproliferative activity against human EC109 cells assessed as decrease in cell viability after 48 hrs by MTT assay; format: functional, cell-based; details: ECa-109, 48 h
Summary of the method: (§1)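 Cells in exponential growth seeded at 3000 per well and allowed 24 h. Medium then replaced with fresh medium holding a range of compound concentrations, followed by 48 h incubation. Viability read by MTT at 570 nm. IC50 is the concentration giving 50% inhibition of proliferation, reported as mean ± SD of three independent experiments.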

Row | SMILES | IC50
1 | CCCSc1nc(NCc2ccccc2)c2ncc(=O)n(Cc3ccccc3)c2n1 | > 64 µM
2 | CCCSc1nc(N2CCN(C)CC2)c2ncc(=O)n(CCCc3ccccc3)c2n1 | 18.3 µM
3 | CCCSc1nc(N2CCOCC2)c2ncc(=O)n(Cc3ccccc3)c2n1 | > 64 µM
4 | CCCSc1nc(NCC2CCCCC2)c2ncc(=O)n(Cc3ccccc3)c2n1 | 36 µM
5 | CCCSc1nc(N2CCN(C)CC2)c2ncc(=O)n(CC3CCCCC3)c2n1 | > 64 µM
6 | CCCSc1nc(N2CCN(C)CC2)c2ncc(=O)n(Cc3ccco3)c2n1 | 24 µM
7 | CCCSc1nc(Nc2cc(OC)c(OC)c(OC)c2)c2ncc(=O)n(Cc3ccccc3)c2n1 | 38.7 µM
8 | CCCNc1nc(SCCC)nc2c1ncc(=O)n2Cc1ccccc1 | > 64 µM
9 | CCCSc1nc(N2CCN(C)CC2)c2ncc(=O)n(Cc3cccs3)c2n1 | 19.7 µM

tested on: MKN-45; experiment: Antiproliferative activity against human MKN45 cells assessed as decrease in cell viability after 48 hrs by MTT assay; format: functional, cell-based; details: MKN-45, 48 h; summary of the method: as §1

Row | SMILES | IC50
10 | CCCSc1nc(NCc2ccccc2)c2ncc(=O)n(Cc3ccccc3)c2n1 | > 64 µM
11 | CCCSc1nc(N2CCN(C)CC2)c2ncc(=O)n(CCCc3ccccc3)c2n1 | 9.97 µM
12 | CCCSc1nc(N2CCOCC2)c2ncc(=O)n(Cc3ccccc3)c2n1 | > 64 µM
13 | CCCSc1nc(NCC2CCCCC2)c2ncc(=O)n(Cc3ccccc3)c2n1 | 21 µM
14 | CCCSc1nc(N2CCN(C)CC2)c2ncc(=O)n(CC3CCCCC3)c2n1 | 17.9 µM
15 | CCCSc1nc(N2CCN(C)CC2)c2ncc(=O)n(Cc3ccco3)c2n1 | 11.6 µM
16 | CCCSc1nc(Nc2cc(OC)c(OC)c(OC)c2)c2ncc(=O)n(Cc3ccccc3)c2n1 | 14.2 µM
17 | CCCNc1nc(SCCC)nc2c1ncc(=O)n2Cc1ccccc1 | 39.2 µM
18 | CCCSc1nc(N2CCN(C)CC2)c2ncc(=O)n(Cc3cccs3)c2n1 | 11.3 µM

tested on: MGC-803; experiment: Antiproliferative activity against human MGC803 cells assessed as decrease in cell viability after 48 hrs by MTT assay; format: functional, cell-based; details: MGC-803, 48 h; summary of the method: as §1

Row | SMILES | IC50
19 | CCCSc1nc(NCc2ccccc2)c2ncc(=O)n(Cc3ccccc3)c2n1 | 46.6 µM
20 | CCCSc1nc(N2CCN(C)CC2)c2ncc(=O)n(CCCc3ccccc3)c2n1 | 13.8 µM
21 | CCCSc1nc(N2CCOCC2)c2ncc(=O)n(Cc3ccccc3)c2n1 | 49.6 µM
22 | CCCSc1nc(NCC2CCCCC2)c2ncc(=O)n(Cc3ccccc3)c2n1 | 30.4 µM
23 | CCCSc1nc(N2CCN(C)CC2)c2ncc(=O)n(CC3CCCCC3)c2n1 | 53.7 µM
24 | CCCSc1nc(N2CCN(C)CC2)c2ncc(=O)n(Cc3ccco3)c2n1 | > 64 µM
25 | CCCSc1nc(Nc2cc(OC)c(OC)c(OC)c2)c2ncc(=O)n(Cc3ccccc3)c2n1 | 15 µM
26 | CCCNc1nc(SCCC)nc2c1ncc(=O)n2Cc1ccccc1 | > 64 µM
27 | CCCSc1nc(N2CCN(C)CC2)c2ncc(=O)n(Cc3cccs3)c2n1 | 16.4 µM

tested on: NCI-H1650; experiment: Antiproliferative activity against human NCI-H1650 cells assessed as decrease in cell viability after 48 hrs by MTT assay; format: functional, cell-based; details: NCI-H1650, 48 h; summary of the method: as §1

Row | SMILES | IC50
28 | CCCSc1nc(NCc2ccccc2)c2ncc(=O)n(Cc3ccccc3)c2n1 | > 64 µM
29 | CCCSc1nc(N2CCN(C)CC2)c2ncc(=O)n(CCCc3ccccc3)c2n1 | > 64 µM
30 | CCCSc1nc(N2CCOCC2)c2ncc(=O)n(Cc3ccccc3)c2n1 | > 64 µM
31 | CCCSc1nc(NCC2CCCCC2)c2ncc(=O)n(Cc3ccccc3)c2n1 | > 64 µM
32 | CCCSc1nc(N2CCN(C)CC2)c2ncc(=O)n(CC3CCCCC3)c2n1 | 51.8 µM
33 | CCCSc1nc(N2CCN(C)CC2)c2ncc(=O)n(Cc3ccco3)c2n1 | 54.9 µM
34 | CCCSc1nc(Nc2cc(OC)c(OC)c(OC)c2)c2ncc(=O)n(Cc3ccccc3)c2n1 | 36.9 µM
35 | CCCNc1nc(SCCC)nc2c1ncc(=O)n2Cc1ccccc1 | > 64 µM
36 | CCCSc1nc(N2CCN(C)CC2)c2ncc(=O)n(Cc3cccs3)c2n1 | > 64 µM
